{"source": "ChEMBL document CHEMBL1165888", "about": "“Synthesis and study of antiproliferative activity of novel thienopyrimidines on glioblastoma cells” (Eur J Med Chem, 2010)"}
{"test_system": "DBTRG-05MG", "assay": "Cytotoxicity against human DBTRG-05MG cells after 72 hrs by MTT assay", "assay_type": "functional, cell-based", "how_it_was_run": "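DBTRG.05-MG cells were grown in RPMI 1640 with 10% heat-inactivated FCS at 37 °C and 5% CO₂. They were seeded at 6×10^3 per well, cultured 72 h, then exposed 72 h to serial dilutions in DMSO (≤1%, ≤200 μM). Viability was read by MTT (0.5 mg/mL, 37 °C), DMSO-solubilized, A570/630, as % of untreated wells. IC50 came from curves; triplicates, mean ± SD.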", "units": {"IC50": "µM"}}
{"smiles": "c1ccc(Nc2ncnc3sc4c(c23)CCCC4)cc1", "IC50": 585}
{"smiles": "CN(C)c1ncnc2sc3ccccc3c12", "IC50": 138}
{"smiles": "CN(C)c1ncnc2sc3c(c12)CCCC3", "IC50": 149}
{"smiles": "c1ccc(Nc2ncnc3sc4ccccc4c23)cc1", "IC50": 109}
{"smiles": "Cc1ccccc1Nc1ncnc2sc3ccccc3c12", "IC50": 61.8}
{"smiles": "COc1ccccc1Nc1ncnc2sc3c(c12)CCCC3", "IC50": 571}
{"smiles": "COc1ccc(Nc2ncnc3sc4c(c23)CCCC4)cc1", "IC50": 152}
{"smiles": "COc1ccc(Nc2ncnc3sc4ccccc4c23)cc1", "IC50": 117}
{"smiles": "Cc1ccccc1Nc1ncnc2sc3c(c12)CCCC3", "IC50": 474}
{"smiles": "COc1ccccc1Nc1ncnc2sc3ccccc3c12", "IC50": 41.2}
